The text below walks through data of ChEMBL document CHEMBL3734704, “Synthesis and Biological Evaluation of Novel Bouchardatine Derivatives as Potential Adipogenesis/Lipogenesis Inhibitors for Antiobesity Treatment” (J Med Chem, 2015).

Assay [1] concerns 3T3-L1. Put plainly: Inhibition of cell differentiation in mouse 3T3L1 cells assessed as delayed time point of cell contact inhibition at 0.5 uM for 9 days. The format is functional. Put shortly:
(§1)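 3T3-L1 preadipocytes were induced to differentiate (IBMX/dexamethasone/insulin for 3 days, then insulin) with compound added from day 0 at 0.5 or 5 µM; DMSO vehicle served as control. Cells were collected and counted every day to follow proliferation and to find when contact inhibition resumed.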

A short description of assay [2]: Decrease in triglyceride level in mouse 3T3L1 cells during all developmental stages at 0.5 uM for 9 days. The assay is classed as functional, cell-based. To be noted: 3T3-L1. The procedure, abridged:
(§2)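 During 3T3-L1 differentiation with compound present (0.5 µM, or 5 µM for one compound), cells were collected and counted every day and triglyceride content was measured by TG assay.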

Assay [3] has as its system HepG2. Put plainly: Decrease in triglyceride level in human HepG2 cells at 1 uM after 24 hrs by GPO-POD assay in presence of 0.5 mM oleic acid sodium. The format is functional. The procedure, abridged: (§3)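 HepG-2 cells seeded, then after 24 h exposed to 0.5 mM oleic acid sodium plus compound (1 µM; dose series up to 10 µM) for 24 h, DMSO vehicle. Cells lysed in 0.2% Triton X-100 for 1 h, sonicated, centrifuged. Triglyceride measured by GPO-POD kit and cholesterol by kit, both normalized to BCA protein; n = 3.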

The subject of assay [4] is HepG2. The assay is described as follows: Decrease in cholesterol level in human HepG2 cells at 1 uM after 24 hrs by […] assay in presence of 0.5 mM oleic acid sodium. The assay is classed as functional. The procedure, abridged: as §3
Assay [5] in a line: Decrease in triglyceride level in mouse 3T3L1 cells during all developmental stages at 5 uM for 9 days. The assay is classed as functional, cell-based. The following applies: 3T3-L1. Put shortly: as §2
The subject of assay [6] is 3T3-L1. Put plainly: Inhibition of cell proliferation in mouse 3T3L1 cells at 5 uM for 9 days. The format is functional, cell-based. The procedure, abridged:
as §1

Assay [7] deals with 3T3-L1. Put plainly: Inhibition of cell differentiation in mouse 3T3L1 cells assessed as delayed time point of cell contact inhibition at 5 uM for 9 days. The format is functional. The procedure, abridged:
as §1

Assay [8] can be described thus: Decrease in triglyceride accumulation in mouse 3T3L1 cells at 1 uM for 3 days oil red O staining based microscopic analysis. The assay is classed as functional, cell-based. To be noted: 3T3-L1. Put shortly:
(§4)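 3T3-L1 cells differentiated from 2 days post-confluence with IBMX/dexamethasone/insulin cocktail for 3 days, then insulin medium to Day 6. Compounds at 1 and 10 µM added Day 0 for 3 days. Triglyceride read on Day 6 with Oil Red O (formaldehyde fixation, 30 min stain, isopropanol extraction, OD 510 nm); n = 3.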

A short description of assay [9]: Decrease in triglyceride accumulation in mouse 3T3L1 cells at 10 uM for 3 days oil red O staining based microscopic analysis. The format is functional, cell-based. The following applies: 3T3-L1. The procedure, abridged: as §4
Assay [10] concerns 3T3-L1. The assay is described as follows: Activation of AMPK alpha in mouse 3T3L1 cells assessed as increase in phophorylated AMPK alpha at Thr 172 residue level at 0.2 mM after 10 mins by western blot analysis. The format is cell-based. Put shortly:
(§5)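 3T3-L1 cells in DMEM/10% FBS at 37 °C, 5% CO2, exposed for 10 min, 2 h or 24 h alongside a DMSO vehicle. Cells were lysed in RIPA with PMSF, Na3VO4, NaF and protease inhibitors. Lysates were run on SDS-PAGE and blotted to PVDF, blocked in 5% BSA, then probed with primary antibodies for 16 h at 4 °C and an HRP secondary. Bands were normalised to GAPDH, with the 10 min DMSO group set as 100%; n = 3.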
For orientation: Immunoblotting shows a protein as a band on a membrane.

Assay [11] relates to 3T3-L1. The assay is described as follows: Activation of AMPK-mediated ACC in mouse 3T3L1 cells assessed as increase in phophorylated ACC level at 0.2 mM after 10 mins by western blot analysis. The format is cell-based. Put shortly: as §5
Assay [12] can be described thus: Downregulation of C/EBP alpha mRNA level in mouse 3T3L1 cells at 0.2 mM after 2 hrs by RT-PCR analysis. The assay is classed as functional, cell-based. To be noted: 3T3-L1.
Assay [13] in a line: Downregulation of PPAR-gamma mRNA level in mouse 3T3L1 cells at 0.2 mM after 2 hrs by RT-PCR analysis. The assay is classed as functional, cell-based. To be noted: 3T3-L1.
For assay [14], the system named is 3T3-L1. Put plainly: Effect on LKB1 expression in mouse 3T3L1 cells at 0.2 mM after 10 mins, 2 and 24 hrs by western blot analysis. The assay is classed as functional, cell-based. The procedure, abridged:
as §5

The nature of assay [15]: Downregulation of C/EBP beta mRNA level in mouse 3T3L1 cells at 0.2 mM after 24 hrs by RT-PCR analysis. The format is functional, cell-based. To be noted: 3T3-L1.
Assay [16] relates to 3T3-L1. Put plainly: Activation of AMPK alpha in mouse 3T3L1 cells assessed as increase in phophorylated AMPK alpha at Thr 172 residue level at 0.2 mM after 24 hrs by western blot analysis. The assay is classed as cell-based. The procedure, abridged: as §5
Assay [17] deals with 3T3-L1. Put plainly: Activation of AMPK-mediated ACC in mouse 3T3L1 cells assessed as increase in phophorylated ACC level at 0.2 mM after 24 hrs by western blot analysis. The assay is classed as cell-based. Put shortly:
as §5

Assay [18] in a line: Downregulation of C/EBP delta mRNA level in mouse 3T3L1 cells at 0.2 mM after 24 hrs by RT-PCR analysis. The following applies: 3T3-L1. The assay is classed as functional, cell-based.
Assay [19] is described as follows: Downregulation of C/EBP alpha mRNA level in mouse 3T3L1 cells at 0.2 mM after 24 hrs by RT-PCR analysis. The assay is classed as functional, cell-based. To be noted: 3T3-L1.
Assay [20] is described as follows: Downregulation of PPAR-gamma mRNA level in mouse 3T3L1 cells at 0.2 mM after 24 hrs by RT-PCR analysis. The format is functional, cell-based. The following applies: 3T3-L1.
Assay [21] is described as follows: Downregulation of SREBP-1c mRNA level in mouse 3T3L1 cells at 0.2 mM after 24 hrs by RT-PCR analysis. The following applies: 3T3-L1. The assay is classed as functional, cell-based.

Calls of active or inactive are those of the source. The calls are words filed in the database; no cut-off is given here.

Consider `CN(C)CCCC/N=C/c1c(-c2nc3ccccc3c(=O)[nH]2)[nH]c2ccccc12`, for which, in the assay with 3T3-L1 [1], the Time is 6 days. Also, the inhibition (usually the percentage by which the read-out fell short of the control) in assay [2] is “Active”.
As to `O=Cc1c(-c2nc3ccccc3c(=O)[nH]2)[nH]c2ccccc12`, the “inhibition (INH)” value in the assay on HepG2 [3] amounted to 16.7%; in the assay on HepG2 [4], 24.1%. Also, the inhibition result (in assay [5]; in the assay on 3T3-L1 [6]) was “Active” each time. The Time with 3T3-L1 [7] was determined as 5 days. Also, the results for the inhibition in assay [8] and in assay [9] were 14.8% and 20.1%, respectively.
Turning to `O=Cc1c(-c2nc(NCCc3ccccc3)c3ccccc3n2)[nH]c2ccccc12`, in the assay with HepG2 [4], the inhibition (INH) is above 50%.
As to `CCN(CC)CCNc1nc(-c2[nH]c3ccccc3c2C=O)nc2ccccc12`, the inhibition entry in the assay on HepG2 [3] was “Active”. Besides, in the assay with HepG2 [4], the inhibition (INH) is above 50%. Moreover, the inhibition in assay [9] turned out to be 87.3%.
Take `CN(C)CCNc1nc(-c2[nH]c3ccccc3c2C=O)nc2ccccc12`: the inhibition entry with HepG2 [3] was “Active”. The inhibition in assay [9] came out at 80.1%.
For the compound `O=Cc1c(-c2nc(NCCN3CCCCC3)c3ccccc3n2)[nH]c2ccccc12`, the inhibition entry (in the assay with HepG2 [3]; in [2]) was “Active” each time. The inhibition (INH) in the assay on HepG2 [4] is above 50%. In addition, in the assay on 3T3-L1 [1], the Time came out at 6 days. This compound also had an inhibition in assay [9] of 87.2%.
`NC(=O)c1ncn([C@@H]2O[C@H](COP(=O)(O)O)[C@@H](O)[C@H]2O)c1N`: the outcome in the assay with 3T3-L1 [10], with 3T3-L1 [11], with 3T3-L1 [16] and with 3T3-L1 [17] was Active. Further, the inhibition result in assay [12], in [13], in assay [15], in [18], in assay [19] and in assay [20] was “Active” in each case. The inhibition result in assay [21] was “Active”. Moreover, the result in the assay with 3T3-L1 [14] was inactive.
`CN1CCN(c2nc(-c3[nH]c4ccccc4c3C=O)nc3ccccc23)CC1` gave an inhibition in [9] of 81.6%.
Turning to `O=Cc1c(-c2nc(NCCCN3CCOCC3)c3ccccc3n2)[nH]c2ccccc12`, the Time with 3T3-L1 [1] was 6 days. Further, the inhibition result in assay [2] was “Active”.
The compound `CCN(CC)c1nc(-c2[nH]c3ccccc3c2C=O)nc2ccccc12` displayed an inhibition in assay [9] of 82.2%.
Take `O=c1[nH]c(-c2[nH]c3ccccc3c2/C=N/CCN2CCCC2)nc2ccccc12`: the Time in the assay with 3T3-L1 [1] stood at 6 days. Also, in [2], the inhibition result was “Active”.
